# In ChEMBL document CHEMBL3085765, “The synthesis, antiviral, cytostatic and cytotoxic evaluation of a new series of acyclonucleotide analogues with a 1,2,3-triazole linker” (Eur J Med Chem, 2013):
# pEC50, pIC50: −log10 of the molar value.
# Experiments:
# L1210 = assay: Cytostatic activity against mouse L1210 cells after 2 days by coulter ZI particle counting analysis; type: functional, cell-based; details: L1210, 48 h
# Outline: (§1)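 Cells seeded in 96-well plates and grown with or without serial dilutions of compound, 2 days for L1210 and 3 days for CEM and HeLa. IC50 taken as concentration inhibiting cell proliferation by 50%.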
# Human alphaherpesvirus 2 = assay: Antiviral activity against Herpes simplex virus 2 G infected in human HEL cells assessed as inhibition of virus-induced cytopathicity; type: functional, organism-based; details: Human alphaherpesvirus 2, strain G
# Outline: (§2)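 Confluent monolayers (HEL for HSV-1 KOS and HSV-2 G; CRFK for feline herpes virus) in 96-well plates inoculated with 100 CCID50 of virus in presence of varying compound concentrations (100, 20, 4, … μM). Cytopathicity scored when complete in untreated infected controls; EC50 = concentration inhibiting virus-induced cytopathicity by 50%.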
# Human alphaherpesvirus 1 = assay: Antiviral activity against Herpes simplex virus 1 KOS infected in human HEL cells assessed as inhibition of virus-induced cytopathicity; type: functional, organism-based; details: Human alphaherpesvirus 1, KOS; outline: as §2
# CCRF-CEM = assay: Cytostatic activity against human CEM cells after 3 days by coulter ZI particle counting analysis; type: functional, cell-based; details: 72 h; outline: as §1
# HeLa = assay: Cytostatic activity against human HeLa cells after 3 days by coulter ZI particle counting analysis; type: functional, cell-based; details: 72 h; outline: as §1
# Felid alphaherpesvirus 1 = assay: Antiviral activity against Feline herpesvirus infected in cat CRFK cells assessed as inhibition of virus-induced cytopathicity; type: functional, organism-based; details: Felid alphaherpesvirus 1, CRFK; outline: as §2
Structure (SMILES),pIC50 (L1210),pEC50 (Human alphaherpesvirus 2),pEC50 (Human alphaherpesvirus 1),pIC50 (CCRF-CEM),pIC50 (HeLa),pEC50 (Felid alphaherpesvirus 1)
CCOP(=O)(CCCn1cc(Cn2ccc(=O)n(C(=O)c3ccccc3)c2=O)nn1)OCC,< 3.70,< 3.70,< 3.70,< 3.70,< 3.70,< 3.70
CCOP(=O)(CCCn1cc(Cn2c(=O)n(C(=O)c3ccccc3)c(=O)c3ccccc32)nn1)OCC,< 3.70,4.77,4.77,4.36,3.89,4.62
